In ChEMBL document CHEMBL1154738, “Vascular disrupting activity of tubulin-binding 1,5-diaryl-1H-imidazoles” (J Med Chem, 2009):
Active and inactive are the calls of the source. No cut-off for these calls is given here.

How the values were obtained:
[1] = tested on: HUVEC; test: Cytotoxicity against HUVEC after 1 hr by crystal violet staining; type: functional, cell-based, Homo sapiens
[2] = tested on: HUVEC; test: Vascular disrupting activity in HUVEC assessed as change in cell morphology with detachment form substrate after 1 hr by crystal violet staining-based inverted light microscopy; type: functional, Homo sapiens
Summary of the method: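 HUVEC treated for 1 h with compound; morphology (cell retraction, rounding, detachment from substrate) examined by light microscopy.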

[3] = tested on: HUVEC; test: Cytotoxicity against HUVEC after 72 hrs by crystal violet staining; type: functional, cell-based, Homo sapiens
[4] = Dissociation constant, pKa of the compound; type: physicochemical
[5] = Growth inhibition of human NCI60 cells after 3 days by crystal violet staining; type: functional; settings: NCI60, 72 h
[6] = tested on: NCI-H460; test: Growth inhibition of human NCI-H460 cells after 3 days by crystal violet staining; type: functional; settings: NCI-H460, 72 h
[7] = tested on: HCT-15; test: Growth inhibition of human HCT15 cells after 3 days by crystal violet staining; type: functional; settings: HCT-15, 72 h
[8] = tested on: HUVEC; test: Vascular disrupting activity in HUVEC assessed as appearance of blebbing morphology of rounded cells after 1 hr by FITC-onjugated DAPI staining-based immunofluorescence assay; type: functional, cell-based; settings: Homo sapiens
Summary of the method: (§1)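 HUVEC exposed to vehicle or compound (0.1-1 μM range) for 1 h, then tubulin cytoskeleton examined by immunofluorescence for microtubule disorganization and blebbing of rounded cells.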

[9] = tested on: HUVEC; test: Vascular disrupting activity in HUVEC assessed as disorganization of microtubule after 1 hr by FITC-onjugated DAPI staining-based immunofluorescence assay; type: functional, cell-based; settings: Homo sapiens; summary of the method: as §1
[10] = tested on: HUVEC; test: Vascular disrupting activity in HUVEC assessed as disruption of capillary-like structure formation on permissive matrix at 1 uM after 1 hr by microscopy; type: functional, cell-based; settings: Homo sapiens
Summary of the method: (§2)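 HUVEC seeded on 3D Matrigel form capillary-like cord networks by 24 h; compound then added to formed cords and images taken 1 h later to assess cord disruption and shortening.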

[11] = tested on: MDA-MB-435; test: Induction of necrosis in central region of human MDA-MB-435 cells exenografted in NCr nu/nu mouse at 20 mg/kg, ip administered as single dose measured after 24 hrs by haematoxylin/eosin staining-based histopathological analysis; type: functional, organism-based; parameters: dose 20 mg/kg
[12] = tested on: MDA-MB-435; test: Induction of necrosis in central region of human MDA-MB-435 cells exenografted in NCr nu/nu mouse at 80 mg/kg, ip administered as single dose measured after 24 hrs by haematoxylin/eosin staining-based histopathological analysis; type: functional, organism-based; parameters: dose 80 mg/kg
[13] = tested on: Mus musculus; test: Vascular disrupting activity in C57BL/6N mouse assessed as rapid decrease in FGF2-induced vessel formation on permissive matrix at 20 m/kg, ip after 1 hr by FTC-conjugated staining based confocal microscopy; type: functional, organism-based
Summary of the method: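 Matrigel plug containing FGF-2 implanted in mice, vessels allowed to form over 7 days (plug without FGF-2 as negative control). Single ip dose given, then functional perfused vessels visualized 1 h later with FITC-isolectin B4 by confocal microscopy; at least three images per sample, n = 5.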

[14] = tested on: HUVEC; test: Vascular disrupting activity in HUVEC assessed as disruption of capillary-like structure formation on permissive matrix at 0.1 uM after 1 hr by microscopy; type: functional, cell-based; settings: Homo sapiens; summary of the method: as §2
[15] = tested on: HUVEC; test: Vascular disrupting activity in HUVEC assessed as disorganization of microtubule at 0.1 uM after 1 hr by FITC-onjugated DAPI staining-based immunofluorescence assay; type: functional, cell-based; settings: Homo sapiens; summary of the method: as §1
[16] = tested on: HUVEC; test: Vascular disrupting activity in HUVEC assessed as appearance of blebbing morphology of rounded cells at 0.1 uM after 1 hr by FITC-onjugated DAPI staining-based immunofluorescence assay; type: functional, cell-based; settings: Homo sapiens; summary of the method: as §1

| GI50 [6] | GI50 [7] | Compound | IC50 ([2]; huvec) | GI50 [5] | further results |
| --- | --- | --- | --- | --- | --- |
|  |  | COc1ccc(-c2cncn2-c2cc(OC)c(OC)c(OC)c2)cc1 [listing 1 of 2 here] | 950 nM |  | IC50 ([1]; huvec): 20000 nM; IC50 ([3]; huvec): 540 nM; pKa [4]: 6.82 |
| 18 nM | 17 nM | COc1cc(-n2cncc2-c2ccc3ccccc3c2)cc(OC)c1OC [listing 1 of 3 here] | 41500 nM | 72.4 nM | IC50 ([1]; huvec): 28300 nM; IC50 ([3]; huvec): 540 nM |
|  |  | COc1cc(-n2cncc2-c2ccc3ccccc3c2)cc(OC)c1OC [listing 2 of 3 here] |  |  | Activity [8]: Dose-dependent effect; Activity [9]: Dose-dependent effect; Activity [10]: Active; Activity [11]: Active; Activity [12]: Active; Activity [13]: Active; Activity [14]: Active |
| 1580 nM | 1150 nM | COc1ccc(-c2nccn2-c2cc(OC)c(OC)c(OC)c2)cc1 |  | 4570 nM |  |
| 363 nM | 170 nM | COc1ccc(-c2cncn2-c2cc(OC)c(OC)c(OC)c2)cc1 [listing 2 of 2 here] | 6530 nM | 257 nM | IC50 ([1]; Homo sapiens, HUVEC, 1 h): 36100 nM; IC50 ([3]; Homo sapiens, HUVEC, 72 h): 600 nM |
| 270 nM | 80 nM | COc1cc(-n2ccnc2-c2ccc(N(C)C)cc2)cc(OC)c1OC |  |  |  |
| < 10 nM | < 10 nM | COc1ccc(-c2cncn2-c2cc(OC)c(OC)c(OC)c2)cc1F |  | 39.8 nM | IC50 ([1]; Homo sapiens, HUVEC, 1 h): 17000 nM; IC50 ([2]; Homo sapiens, HUVEC, 1 h): 17300 nM; IC50 ([3]; Homo sapiens, HUVEC, 72 h): 450 nM |
|  |  | COc1cc(-n2cncc2-c2ccc3ccccc3c2)cc(OC)c1OC [listing 3 of 3 here] | 40 nM |  | IC50 ([1]; huvec): 2100 nM; IC50 ([3]; huvec): 110 nM; pKa [4]: 5.58 |
| 37 nM | 51 nM | COc1cc(-n2ccnc2-c2ccc3ccccc3c2)cc(OC)c1OC |  | 151 nM |  |
| 79 nM | 36 nM | COc1cc(-n2cncc2-c2ccc(N(C)C)cc2)cc(OC)c1OC |  |  |  |

| Compound | GI50 [6] | GI50 [7] | IC50 ([2]; huvec) | GI50 [5] | further results |
| --- | --- | --- | --- | --- | --- |
| COc1ccc(/C=C\c2cc(OC)c(OC)c(OC)c2)cc1O [COMBRETASTATIN A4] | < 10 nM | < 10 nM |  | 100 nM | IC50 ([1]; Homo sapiens, HUVEC, 1 h): 400 nM; IC50 ([2]; Homo sapiens, HUVEC, 1 h): 10 nM; IC50 ([3]; Homo sapiens, HUVEC, 72 h): 5 nM; Activity [15]: Active; Activity [16]: Active |
